Results from PubChem BioAssay.
Records with an inconclusive call do not appear.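 Rule for the calls, unless noted: active = growth inhibition above 25% in both replicates, a cutoff set 3 SD above the mean; inconclusive = above 25% in only one replicate; inactive = the rest.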

How the values were obtained:
[1] = S. cerevisiae growth inhibition in permissive medium (OD615), pilot counter-assay for S. cerevisiae lifespan shortening project, permissive growth control (AID 705); conditions: OD615, 24 h, at 10 µM, hits give high values
In short: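 System – S. cerevisiae with engineered DeaD lifespan system · Buffer or medium – SC raffinose/galactose permissive medium · Schedule – cells pre-grown 4 h, then 24 h compound exposure, 30 °C humidified · Technique – culture turbidity as optical density at 615 nm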

[2] = S. cerevisiae growth inhibition in restrictive medium, OD615, pilot screen, restrictive growth control, yeast lifespan reduction project (AID 706;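 active = growth inhibition above a set limit, 3 SD over mean compound inhibition, in both replicates, cut at about 43% in these data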;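 note: modified DeaD lifespan yeast strain shifted to restrictive glucose medium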); conditions: OD615, 48 h, at 10 µM, hits give high values
In short: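 Material: engineered S. cerevisiae DeaD strain / Medium: glucose-based CSMM-D restrictive medium / Compound: single dose of 10 µM compound final, 0.25% DMSO / Timing: 4 h pre-incubation, 48 h exposure at 30 °C / Technique: OD615 absorbance reading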

[3] = doxorubicin toxicity protection in MRP-1 cells – H69AR cells, CellTiter-Glo, duplicate, MRP-1 activator project, pilot screen (AID 807;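 active = viability increase at or above a cutoff of the median across tested compounds plus 3 SD, cut at about 8.5% in these data, passing the limit was not always enough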;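 note: compound pretreatment 18-22 h then 72 h combined with doxorubicin; 0% = doxorubicin alone and 100% = vehicle without doxorubicin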); conditions: H69AR viability with doxorubicin, CellTiter-Glo luminescence; at 10 µM; hits give high values
[4] = viability of HCT116 without oncogenic beta-catenin – human colon tumor cells, pilot screen (AID 823;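 active = cell viability at or below a set limit in both duplicate runs, the limit being the all-compound median minus 4 SD, cut at about 23% in these data, passing the limit was not always enough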;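 note: 0% = wells killed by 20 µM Hyamine and 100% = untreated DMSO cell wells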); conditions: HCT116 beta-catenin knockout viability, CellTiter-Glo, 60 h; at 10 µM; hits give low values
[5] = viability of PTEN-null HCT116 cells – cell-based, HCT116 clonal line, CellTiter-Glo, pilot screen (AID 824;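 active = viability at or below 27.92% in each of two runs, the all-compound median minus 4 SD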;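 note: 0% = 20 µM Hyamine control and 100% = vehicle cell control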); conditions: HCT116 PTEN-deleted viability, 60 h, at 10 µM, hits give low values
[6] = RAM pathway blockade in budding yeast – dse1pr::URA3 reporter, 5-FOA selection, pilot screen (AID 869;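 active = inhibition over a set limit, the all-compound mean plus 3 SD, in both replicate runs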;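 note: 0% = DMSO wells with no growth and 100% = 10 µM 1-NA-PP1 with full growth; RAM network block rescues cells from 5-FOA so hits raise OD615 growth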); conditions: S. cerevisiae dse1pr::URA3 5-FOA growth, OD615, 2 d; at 10 µM; hits give high values; strain carries analog-sensitive mutant Cbk1 kinase
[7] = RAM signaling pathway blockade in yeast – S. cerevisiae, Pdr1DBD-CYC8 efflux-inhibited sensitized strain, primary screen (AID 1298;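 active = RAM network inhibition above 8.4% in each of two replicates, 3 SD over the compound average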;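 note: 0% = DMSO untreated cells without growth and 100% = 10 µM 1-NA-PP1 full growth; higher means more yeast growth rescued from 5-FOA killing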); conditions: S. cerevisiae cbk1-as DSE1-URA3 strain, 5-FOA growth OD615, 2 d; at 50 µM; hits give high values

CCOC(=O)CSc1nc2nc(C)cc(C)n2n1
inactive: growth inhibition [1] 4.15% | growth inhibition [2] 6.3% | viability increase [3] -1.33% | viability [4] 101% | viability [5] 96% | inhibition [6] 2.5% | RAM network inhibition [7] 4.98%

COc1cccc(CNC(=O)Cn2cc3c(n2)CCCCC3)c1
inactive: growth inhibition [1] -12.5% | growth inhibition [2] -19.7% | viability increase [3] -1.29% | viability [4] 92.3% | viability [5] 85.9% | inhibition [6] 1.56% | RAM network inhibition [7] 1.81%

COCCn1c(SCC(N)=O)nc2c(c1=O)SC(C)C2 (stereo not drawn)
inactive: growth inhibition [1] -1.48% | growth inhibition [2] -3.57% | viability increase [3] 0.08% | viability [4] 99.4% | viability [5] 97% | inhibition [6] 1.84% | RAM network inhibition [7] 5.52%

Cc1ccc(-c2nc(CS(=O)CC(=O)NCCN3CCOCC3)c(C)o2)cc1 (stereo not drawn)
inactive: growth inhibition [1] -6.06% | growth inhibition [2] 2.29% | viability increase [3] -0.04% | viability [4] 92.9% | viability [5] 98% | inhibition [6] 1.84% | RAM network inhibition [7] 2.15%

Cn1cccc1Cc1nnc(SCC(=O)N2CCCC2)n1CCc1ccccc1
inactive: growth inhibition [1] 1.38% | growth inhibition [2] 16.7% | viability increase [3] -1.41% | viability [4] 103% | viability [5] 102% | inhibition [6] 0.04% | RAM network inhibition [7] 1.63%

c1ccc(-c2ccc(-c3nc(-c4cccnc4)no3)cc2)cc1
inactive: growth inhibition [1] 16.4% | growth inhibition [2] 20% | viability increase [3] -0.01% | viability [4] 80.8% | viability [5] 89.3% | inhibition [6] 0.455% | RAM network inhibition [7] -0.01%

Nc1ccc(C(=O)c2ccc3c(c2)OCCO3)cc1N
inactive: growth inhibition [1] 4.75% | growth inhibition [2] 6.96% | viability increase [3] -6.58% | viability [4] 102% | viability [5] 97.5% | inhibition [6] 0.375% | RAM network inhibition [7] 4.41%

O=S(=O)(c1ccc(Oc2ccc(S(=O)(=O)N3CCOCC3)cc2)cc1)N1CCOCC1
inactive: growth inhibition [1] -21.5% | growth inhibition [2] -21.2% | viability increase [3] -1.32% | viability [4] 82.7% | viability [5] 87.6% | inhibition [6] 4.01% | RAM network inhibition [7] 4.04%

Cc1cc(C(=O)NC2CCCC2)on1
inactive: growth inhibition [1] -11.8% | growth inhibition [2] -21.1% | viability increase [3] 0.32% | viability [4] 107% | viability [5] 102% | inhibition [6] 1.71% | RAM network inhibition [7] 1.5%

Cc1ccc(CCNC(=O)CS(=O)Cc2nc(-c3cccc(C)c3)oc2C)cc1 (stereo not drawn)
inactive: growth inhibition [1] -4.94% | growth inhibition [2] 2.34% | viability increase [3] 2.47% | viability [4] 85.3% | viability [5] 86.9% | inhibition [6] 2.59% | RAM network inhibition [7] 6.2%

CCCC1(C(=O)O)NC(c2ccc(OC)cc2O)C2C(=O)N(c3ccc(OC)cc3)C(=O)C21 (stereo not drawn)
inactive: growth inhibition [1] -7.46% | growth inhibition [2] 1.98% | viability increase [3] -0.54% | viability [4] 95.8% | viability [5] 91.6% | inhibition [6] 1.48% | RAM network inhibition [7] 2.34%

O=C(OCN1C(=O)c2ccccc2C1=O)c1cccs1
inactive: growth inhibition [1] -2.01% | growth inhibition [2] -11.2% | viability increase [3] -0.64% | viability [4] 94.7% | viability [5] 96.5% | inhibition [6] 1.2% | RAM network inhibition [7] 1.51%

CN1CCN(CCCNC(=O)c2ccc3c(c2)N(Cc2ccccc2)CCS3)CC1
inactive: growth inhibition [1] -2.21% | growth inhibition [2] -12.1% | viability increase [3] -5.47% | viability [4] 64.8% | viability [5] 67.4% | inhibition [6] 0.9% | RAM network inhibition [7] 4.28%

CN1CCN(S(=O)(=O)c2ccc(NC(=O)c3cccc(S(=O)(=O)N4CCCC4)c3)cc2)CC1
inactive: growth inhibition [1] -5.16% | growth inhibition [2] -5.09% | viability increase [3] -3.98% | viability [4] 89.2% | viability [5] 97.2% | inhibition [6] 2% | RAM network inhibition [7] 9.3%

CC(C)CC(NS(=O)(=O)c1ccc2c(c1)oc(=O)n2C)C(=O)NCc1cccnc1 (stereo not drawn)
inactive: growth inhibition [1] -0.43% | growth inhibition [2] 15.8% | viability increase [3] -0.08% | viability [4] 112% | viability [5] 98.9% | inhibition [6] 1.82% | RAM network inhibition [7] 0.99%

CCOC(=O)C1CCN(C(=O)c2ccc(Cl)c(NC3=NC4CS(=O)(=O)CC4S3)c2)CC1 (stereo not drawn)
inactive: growth inhibition [1] -13.6% | growth inhibition [2] -14.5% | viability increase [3] -0.09% | viability [4] 107% | viability [5] 89.4% | inhibition [6] 1.65% | RAM network inhibition [7] -0.37%

CCOC(=O)Cc1csc(NC(=O)CN(C)S(=O)(=O)c2cccc3cccnc23)n1
inactive: growth inhibition [1] -11.1% | growth inhibition [2] -7.54% | viability increase [3] -4.61% | viability [4] 93.5% | viability [5] 81.7% | inhibition [6] 1.14% | RAM network inhibition [7] 4.44%

O=C1CC(c2ccco2)CC(O)=C1C=NCCO (stereo not drawn)
inactive: growth inhibition [1] -12.7% | growth inhibition [2] -1.73% | viability increase [3] 0.27% | viability [4] 104% | viability [5] 105% | inhibition [6] 1.79% | RAM network inhibition [7] 3.26%

CC1CCN(c2nc(-c3ccncc3)nc3ccccc23)CC1
inactive: growth inhibition [1] 6.84% | growth inhibition [2] -2.73% | viability increase [3] -5.28% | viability [4] 40.4% | viability [5] 58.7% | inhibition [6] 0.745% | RAM network inhibition [7] 5.56%

Cc1[nH]nc2c1/C(=N\O)CC(C)(C)C2
inactive: growth inhibition [1] 12.7% | growth inhibition [2] -8.1% | viability increase [3] -2% | viability [4] 94.2% | viability [5] 98.1% | inhibition [6] 1.48% | RAM network inhibition [7] -1.33%

CNC(=O)c1sc2nc(-c3ccc(OC)cc3)cn2c1C
inactive: growth inhibition [1] 3.27% | growth inhibition [2] 2.45% | viability increase [3] 1.57% | viability [4] 104% | viability [5] 106% | inhibition [6] 2% | RAM network inhibition [7] 0.64%

OCCCc1nc2ccccc2n1CCOc1ccccc1
inactive: growth inhibition [1] -10.4% | growth inhibition [2] 12.7% | viability increase [3] -0.86% | viability [4] 88.5% | viability [5] 94.6% | inhibition [6] 0.595% | RAM network inhibition [7] 2.86%

COc1cccc(CN2C(=O)CCC2(C)C(=O)NC2CCCCC2)c1 (stereo not drawn)
inactive: growth inhibition [1] -6.64% | growth inhibition [2] 1.03% | viability increase [3] 0.54% | viability [4] 107% | viability [5] 100% | inhibition [6] -0.375% | RAM network inhibition [7] 0.22%

O=C(OCn1nnc2ccccc2c1=O)c1cccs1
inactive: growth inhibition [1] -7.72% | growth inhibition [2] 2.16% | viability increase [3] -0.21% | viability [4] 103% | viability [5] 95.9% | inhibition [6] 0.24% | RAM network inhibition [7] 3.6%
